pIC50: −log10 of the molar value.

The subject of one data set is Huh-7. The data set is described as follows: Antiproliferative activity against human Huh-7 cells assessed as inhibition of cell growth after 72 hrs by CCK8 assay. It counts as functional, cell-based. The gist of the method: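 Cells kept in RPMI or DMEM with 10% FBS and 1% penicillin/streptomycin, 37 °C, 5% CO2. Plated at 400-800 cells/well, treated with a range of test concentrations or vehicle for 72 h. CCK8 reagent added, absorbance read at 450 nm.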

Another data set concerns K562. The data set is described as follows: Antiproliferative activity against human K562 cells assessed as inhibition of cell growth after 72 hrs by CCK8 assay. Particulars: K562, 72 h. Background: Tetrazolium assays rely on reduction of a dye to a coloured formazan, in cell work by metabolically active cells.
A further data set has as its system MCF7. The data set is described as follows: Antiproliferative activity against human MCF-7 cells assessed as inhibition of cell growth after 72 hrs by CCK8 assay. Particulars: MCF7, 72 h.
The target of data set [1] is Epidermal growth factor receptor (Homo sapiens, UniProt P00533). The data set is described as follows: Inhibition of N-terminal GST-tagged human recombinant EGFR cytoplasmic domain (668 to 1210 residues) expressed in baculovirus expression system by Z'-LYTE kinase assay.
Data set [2] concerns the target Epidermal growth factor receptor (Homo sapiens, UniProt P00533, T790M). The data set is described as follows: Inhibition of N-terminal GST-tagged human recombinant EGFR T790M mutant (668 to 1210 residues) expressed in baculovirus expression system by Z'-LYTE kinase assay.
Data set [3] addresses Epidermal growth factor receptor (Homo sapiens, UniProt P00533, L861Q). The data set is described as follows: Inhibition of N-terminal GST-tagged human recombinant EGFR L861Q mutant (668 to 1210 residues) expressed in baculovirus expression system by Z'-LYTE kinase assay.
Data set [4] concerns the target Epidermal growth factor receptor (Homo sapiens, UniProt P00533, L858R). The data set is described as follows: Inhibition of N-terminal GST-tagged human recombinant EGFR L858R mutant (668 to 1210 residues) expressed in baculovirus expression system by Z'-LYTE kinase assay.
The next data set deals with NCI-H1975. The data set is described as follows: Antiproliferative activity against human NCI-H1975 cells harboring EGFR L858R/T790M double mutant assessed as inhibition of cell growth. It counts as functional.
A short description of data set [5]: Toxicity in BALB/c nude mouse xenografted with human NCI-H1975 cells assessed as changes in body weight at 60 mg/kg, iv administered 5 days a week for 3 weeks. It counts as organism-based. Particulars: in vivo, 504 h. The gist of the method:
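Female BALB/c nude mice aged 4-6 weeks, H1975 cells (3 × 10^6 in 0.1 ml RPMI-1640) implanted subcutaneously in the right flank. At day 12, tumors ~150 mm3, mice grouped n=6. […] Test agent in 5% ethanol/5% DMSO/10% Cremophor EL/80% saline at 60 mg/kg i.v. five times weekly. Vehicle group received i.v. vehicle. Tumor and body weight recorded daily by caliper; TV = width² × length × 0.5. Mean ± SD, Student's t-test.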
(In general: Xenograft models place foreign cells or tissue in a host animal.)

Sequence of Epidermal growth factor receptor (Homo sapiens, UniProt P00533, T790M) (P00533 25-1210 T790M limits assumed): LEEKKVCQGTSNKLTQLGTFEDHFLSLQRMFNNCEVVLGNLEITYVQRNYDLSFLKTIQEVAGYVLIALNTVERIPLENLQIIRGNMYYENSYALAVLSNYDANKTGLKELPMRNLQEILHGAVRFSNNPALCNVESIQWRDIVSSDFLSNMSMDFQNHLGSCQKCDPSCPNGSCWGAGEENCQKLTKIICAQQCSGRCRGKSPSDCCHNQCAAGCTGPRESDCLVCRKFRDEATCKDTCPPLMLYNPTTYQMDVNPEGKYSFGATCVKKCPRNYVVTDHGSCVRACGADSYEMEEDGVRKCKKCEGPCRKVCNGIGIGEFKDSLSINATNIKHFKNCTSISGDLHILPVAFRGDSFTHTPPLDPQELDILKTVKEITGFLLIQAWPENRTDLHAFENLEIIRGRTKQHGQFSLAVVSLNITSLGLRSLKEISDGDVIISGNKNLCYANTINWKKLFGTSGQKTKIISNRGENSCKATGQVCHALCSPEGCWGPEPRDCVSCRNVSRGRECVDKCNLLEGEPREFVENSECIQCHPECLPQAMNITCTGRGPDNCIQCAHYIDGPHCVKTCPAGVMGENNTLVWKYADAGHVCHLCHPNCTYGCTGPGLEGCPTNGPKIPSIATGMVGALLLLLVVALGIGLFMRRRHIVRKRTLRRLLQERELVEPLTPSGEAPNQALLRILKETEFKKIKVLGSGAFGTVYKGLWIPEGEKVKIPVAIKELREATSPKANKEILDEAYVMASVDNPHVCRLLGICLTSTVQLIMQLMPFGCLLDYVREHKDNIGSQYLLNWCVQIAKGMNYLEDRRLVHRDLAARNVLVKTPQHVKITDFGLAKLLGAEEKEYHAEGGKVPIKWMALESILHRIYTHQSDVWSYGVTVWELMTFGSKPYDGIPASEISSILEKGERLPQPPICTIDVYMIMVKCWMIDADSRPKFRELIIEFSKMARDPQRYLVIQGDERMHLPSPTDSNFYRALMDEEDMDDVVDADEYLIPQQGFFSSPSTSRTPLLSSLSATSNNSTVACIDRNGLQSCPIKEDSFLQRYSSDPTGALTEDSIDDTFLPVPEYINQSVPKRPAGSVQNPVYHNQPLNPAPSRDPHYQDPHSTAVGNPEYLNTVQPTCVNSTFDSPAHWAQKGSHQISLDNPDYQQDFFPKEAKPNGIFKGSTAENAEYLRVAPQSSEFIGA
Sequence of Epidermal growth factor receptor (Homo sapiens, UniProt P00533) (P00533 whole entry, the tested form may be a part): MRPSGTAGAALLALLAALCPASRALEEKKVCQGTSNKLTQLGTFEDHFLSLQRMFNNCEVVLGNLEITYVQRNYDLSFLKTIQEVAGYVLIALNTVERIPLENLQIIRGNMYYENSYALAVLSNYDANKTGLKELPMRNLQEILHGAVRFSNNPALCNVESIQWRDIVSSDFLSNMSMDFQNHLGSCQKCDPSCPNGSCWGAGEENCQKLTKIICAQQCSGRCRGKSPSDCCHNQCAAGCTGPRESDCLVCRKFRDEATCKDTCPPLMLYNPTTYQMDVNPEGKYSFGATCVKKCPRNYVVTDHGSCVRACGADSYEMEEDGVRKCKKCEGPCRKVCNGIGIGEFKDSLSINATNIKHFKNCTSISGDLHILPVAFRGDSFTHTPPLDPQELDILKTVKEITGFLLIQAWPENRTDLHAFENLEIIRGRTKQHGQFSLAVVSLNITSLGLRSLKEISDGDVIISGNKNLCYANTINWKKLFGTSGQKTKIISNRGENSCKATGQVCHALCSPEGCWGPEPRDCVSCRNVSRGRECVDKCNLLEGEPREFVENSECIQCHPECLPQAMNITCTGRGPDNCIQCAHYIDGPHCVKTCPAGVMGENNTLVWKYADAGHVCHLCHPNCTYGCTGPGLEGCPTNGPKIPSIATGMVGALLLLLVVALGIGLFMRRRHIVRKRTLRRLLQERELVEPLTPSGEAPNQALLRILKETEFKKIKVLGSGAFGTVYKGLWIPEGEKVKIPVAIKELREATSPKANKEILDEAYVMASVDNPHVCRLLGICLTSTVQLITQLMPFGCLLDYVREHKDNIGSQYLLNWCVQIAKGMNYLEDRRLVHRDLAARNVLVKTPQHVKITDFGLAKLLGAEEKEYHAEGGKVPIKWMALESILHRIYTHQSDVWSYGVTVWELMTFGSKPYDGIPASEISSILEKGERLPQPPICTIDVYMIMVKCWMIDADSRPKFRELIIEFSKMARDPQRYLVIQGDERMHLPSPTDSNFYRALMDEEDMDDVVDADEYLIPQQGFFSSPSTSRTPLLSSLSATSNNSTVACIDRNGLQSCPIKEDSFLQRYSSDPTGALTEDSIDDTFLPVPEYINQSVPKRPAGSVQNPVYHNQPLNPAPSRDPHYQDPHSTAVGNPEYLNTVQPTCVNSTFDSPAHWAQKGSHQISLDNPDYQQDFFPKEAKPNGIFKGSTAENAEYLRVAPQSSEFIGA
Sequence of Epidermal growth factor receptor (Homo sapiens, UniProt P00533, L858R) (P00533 25-1210 L858R limits assumed): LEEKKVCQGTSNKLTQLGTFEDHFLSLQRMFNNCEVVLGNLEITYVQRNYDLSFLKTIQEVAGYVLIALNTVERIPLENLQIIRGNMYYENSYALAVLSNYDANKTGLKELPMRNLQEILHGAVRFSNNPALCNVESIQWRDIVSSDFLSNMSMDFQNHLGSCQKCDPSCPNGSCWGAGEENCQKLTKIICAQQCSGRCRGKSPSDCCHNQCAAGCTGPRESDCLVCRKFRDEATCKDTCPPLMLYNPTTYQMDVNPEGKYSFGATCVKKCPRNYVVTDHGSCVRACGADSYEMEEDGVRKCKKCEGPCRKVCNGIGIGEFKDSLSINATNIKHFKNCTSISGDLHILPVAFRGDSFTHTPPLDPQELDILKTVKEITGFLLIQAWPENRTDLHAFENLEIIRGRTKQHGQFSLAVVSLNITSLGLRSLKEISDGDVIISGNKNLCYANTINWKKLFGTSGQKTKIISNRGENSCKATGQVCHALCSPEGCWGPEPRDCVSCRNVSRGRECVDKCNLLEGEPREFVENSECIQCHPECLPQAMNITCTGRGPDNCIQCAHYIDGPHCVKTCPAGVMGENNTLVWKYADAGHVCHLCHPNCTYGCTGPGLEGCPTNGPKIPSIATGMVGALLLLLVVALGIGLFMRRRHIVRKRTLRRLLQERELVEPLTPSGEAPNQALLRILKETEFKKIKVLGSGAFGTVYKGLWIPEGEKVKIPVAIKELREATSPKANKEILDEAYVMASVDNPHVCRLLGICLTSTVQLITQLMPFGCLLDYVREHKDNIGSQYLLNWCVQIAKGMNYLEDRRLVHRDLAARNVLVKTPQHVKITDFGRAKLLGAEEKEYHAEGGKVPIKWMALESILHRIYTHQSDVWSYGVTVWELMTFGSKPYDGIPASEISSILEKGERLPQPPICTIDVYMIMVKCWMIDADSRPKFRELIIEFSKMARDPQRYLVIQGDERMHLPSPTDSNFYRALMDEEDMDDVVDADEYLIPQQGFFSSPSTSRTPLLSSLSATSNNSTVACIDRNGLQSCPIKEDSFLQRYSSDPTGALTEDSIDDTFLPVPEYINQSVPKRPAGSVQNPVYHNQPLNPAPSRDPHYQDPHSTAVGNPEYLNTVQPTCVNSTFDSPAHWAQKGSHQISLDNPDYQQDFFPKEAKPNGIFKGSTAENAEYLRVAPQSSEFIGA
Sequence of Epidermal growth factor receptor (Homo sapiens, UniProt P00533, L861Q) (P00533 25-1210 L861Q limits assumed): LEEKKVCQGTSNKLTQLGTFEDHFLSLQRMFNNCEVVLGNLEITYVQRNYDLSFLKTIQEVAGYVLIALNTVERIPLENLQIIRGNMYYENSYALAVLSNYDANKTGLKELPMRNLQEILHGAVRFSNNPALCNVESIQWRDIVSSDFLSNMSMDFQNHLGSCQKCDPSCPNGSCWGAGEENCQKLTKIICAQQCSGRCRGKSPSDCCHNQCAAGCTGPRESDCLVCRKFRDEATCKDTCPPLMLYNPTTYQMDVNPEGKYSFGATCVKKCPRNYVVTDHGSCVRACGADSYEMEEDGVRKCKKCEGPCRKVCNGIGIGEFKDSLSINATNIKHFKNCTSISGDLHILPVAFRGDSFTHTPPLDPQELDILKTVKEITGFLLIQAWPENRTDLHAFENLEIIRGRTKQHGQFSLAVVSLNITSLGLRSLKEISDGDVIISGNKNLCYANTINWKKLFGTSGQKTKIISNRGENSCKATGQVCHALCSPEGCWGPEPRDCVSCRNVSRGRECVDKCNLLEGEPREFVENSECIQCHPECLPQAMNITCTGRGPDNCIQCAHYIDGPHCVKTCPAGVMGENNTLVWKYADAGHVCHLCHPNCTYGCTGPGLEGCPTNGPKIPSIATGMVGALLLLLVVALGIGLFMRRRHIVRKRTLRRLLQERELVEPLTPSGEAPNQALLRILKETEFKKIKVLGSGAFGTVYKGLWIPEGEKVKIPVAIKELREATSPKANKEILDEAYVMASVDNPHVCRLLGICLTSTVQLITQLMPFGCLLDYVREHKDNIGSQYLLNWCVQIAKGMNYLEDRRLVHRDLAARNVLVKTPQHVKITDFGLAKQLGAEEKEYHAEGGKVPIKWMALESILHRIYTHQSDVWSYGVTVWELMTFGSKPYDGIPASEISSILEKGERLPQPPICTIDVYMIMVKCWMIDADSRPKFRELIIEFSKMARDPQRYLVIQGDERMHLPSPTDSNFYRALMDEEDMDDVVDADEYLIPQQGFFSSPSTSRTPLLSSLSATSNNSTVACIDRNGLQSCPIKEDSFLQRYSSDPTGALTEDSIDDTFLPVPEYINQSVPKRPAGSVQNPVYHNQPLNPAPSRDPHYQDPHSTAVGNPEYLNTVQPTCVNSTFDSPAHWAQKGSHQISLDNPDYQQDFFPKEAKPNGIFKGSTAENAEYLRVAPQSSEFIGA

For orientation: GI50 means the concentration at which growth is held to half of that of the control. For the compound `CC(=O)O[C@H]1C(=O)[C@@]2(C)[C@H]([C@H](OC(=O)c3ccccc3)[C@]3(O)C[C@H](OC(=O)[C@H](O)[C@@H](NC(=O)c4ccccc4)c4ccccc4)C(C)=C1C3(C)C)[C@]1(OC(C)=O)CO[C@@H]1C[C@@H]2O` [PACLITAXEL], the GI50 amounted to 7410 pM with Huh-7, 2760 pM with K562 and 4850 pM in the data set with MCF7.
By pIC50 is commonly meant the negative decadic logarithm of the IC50, by convention in mol/L. With `C#Cc1cccc(Nc2ncnc3cc(OC)c(OCCCCCCN/C(=N\C#N)Nc4ccncc4)cc23)c1`, the pIC50 in data set [1] was 9.46; in [2], 6.49; in data set [3] it was 9.44; in data set [4], 9.49. In addition, the GI50 in the data set with Huh-7 turned out to be 1870 pM; with K562, 7470 pM; with MCF7, 150 pM.
Consider `C#Cc1cccc(Nc2ncnc3cc(OC)c(OCCCCCCCN/C(=N\C#N)Nc4cccnc4)cc23)c1`, for which the negative-log IC50 (pIC50) is 9.27 in data set [1], 6.35 in data set [2], 9.31 in data set [3] and 9.32 in data set [4]. The values for the 50% growth inhibitory concentration (GI50) in the data set on Huh-7, in the data set with K562 and in the data set on MCF7 were 9940 pM, 42100 pM and 630 pM, respectively.
For the compound `C#Cc1cccc(Nc2ncnc3cc(OC)c(OCCCCCCCN/C(=N\C#N)Nc4ccncc4)cc23)c1`, the pIC50 in data set [1] is 9.33; in data set [2], 6.24; in data set [3] it was 9.26; in data set [4], 9.34. For the same compound, the GI50 worked out at 1810 pM in the data set on Huh-7, 50900 pM in the data set with K562 and 210 pM in the data set on MCF7.
In the case of `C#Cc1cccc(Nc2ncnc3cc(OC)c(OCCCCCN/C(=N\C#N)Nc4cccnc4)cc23)c1`, the negative logarithm of the IC50 (pIC50) in data set [1] was 9.28; in data set [2] it was 6.64; in data set [3], 9.34; in data set [4] it was 9.39. Besides, the 50% growth inhibitory concentration (GI50) in the data set on Huh-7 stood at 62900 pM; in the data set on K562, 175000 pM; in the data set on MCF7, 980 pM.
For the compound `C#Cc1cccc(Nc2ncnc3cc(OC)c(OCCCCCCN/C(=N\C#N)Nc4cccnc4)cc23)c1`, the pIC50 in [1] was 9.49; in data set [2], 6.49; in [3], 9.42; in data set [4] it was 9.42. Moreover, the 50% growth inhibitory concentration (GI50) worked out at 24600 pM with K562 and 160 pM with MCF7.
As to `C#Cc1cccc(Nc2ncnc3cc(OC)c(OCCCCCN/C(=N\C#N)Nc4ccncc4)cc23)c1`, the pIC50 in data set [1] was 9.64; in data set [2], 6.82; in data set [3] it was 9.59; in [4] it was 9.59. For the same compound, the concentration for 50% growth inhibition (GI50) in the data set with Huh-7 was determined as 1640 pM; with NCI-H1975, 78300 pM; with K562, 38000 pM; in the data set with MCF7, 100 pM. Besides, the Activity entry in [5] is given as “Non-Toxic”.

Values taken from ChEMBL document CHEMBL4818995, “Dual nicotinamide phosphoribosyltransferase and epidermal growth factor receptor inhibitors for the treatment of cancer” (Eur J Med Chem, 2021).
